Calls of active or inactive are those of the source. The calls are words filed in the database; no cut-off is given here.

Broadly, the IC50 is the concentration that gives 50% inhibition. By Cmax is commonly meant the peak of the concentration-time curve. A word on the Tmax: it is the time at which the peak concentration occurs. As a reminder, the AUC is the area under the concentration-time curve, a measure of exposure.

The subject of data set [1] is U-87 MG. The experiment in a line: Antiproliferative activity against human U-87 MG cells incubated for 48 hrs by MTT assay. Background: Tetrazolium assays rely on reduction of a dye to a coloured formazan, in cell work by metabolically active cells.
The subject of data set [2] is HUVEC. The experiment in a line: Anti-angiogenesis activity in HUVEC assessed as reduction in tube formation at 0.1 uM incubated for 24 hrs by matrigel based light microscopic analysis. The data set is classed as functional, Homo sapiens. Further details: scale not given: the % may be the effect or the level left.
For data set [3], the system named is U-87 MG. In words: Anti-invasive activity against human U-87 MG cells assessed as reduction in number of cells at upper well at 3 uM incubated for 24 hrs by crystal violet staining based inverted microscope analysis. The data set is classed as functional, U-87MG ATCC. An outline of the steps: (§1)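 Transwell top chambers coated with Matrigel (1:9 in serum-free DMEM). U-87 MG cells pretreated 20 min with 0.1% DMSO or compound, seeded at 1×10^4 cells/well, with complete medium below. After 24 h, non-invading cells removed and the rest fixed in paraformaldehyde, stained with 0.1% crystal violet, imaged at ×100 in six random fields and counted.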

The test system of data set [4] is U-87 MG. In words: Induction of cell cycle arrest in human U-87 MG cells assessed as increase in G2/M phase cell population at 3 uM incubated for 48 hrs by PI staining based flow cytometry analysis (reference value: 14.5 %). The data set is classed as functional, U-87MG ATCC. (In flow cytometry, cells or beads pass a laser one at a time.)
Data set [5] relates to U-87 MG. The experiment in a line: Induction of cell cycle arrest in human U-87 MG cells assessed as increase in G2/M phase cell population at 1 uM incubated for 48 hrs by PI staining based flow cytometry analysis (reference value: 14.5 %). The data set is classed as functional, U-87MG ATCC.
Data set [6] has as its system U-87 MG. In words: Anti-invasive activity against human U-87 MG cells assessed as reduction in number of cells at upper well at 0.3 uM incubated for 24 hrs by crystal violet staining based inverted microscope analysis. The data set is classed as functional, U-87MG ATCC. The method, boiled down:
as §1

The subject of data set [7] is HUVEC. The experiment in a line: Anti-angiogenesis activity in HUVEC assessed as reduction in tube formation at 2 uM incubated for 24 hrs by matrigel based light microscopic analysis. Further details: scale not given: the % may be the effect or the level left. The data set is classed as functional, Homo sapiens.
The subject of data set [8] is U-87 MG. In words: Antitumor activity against human U-87 MG cells implanted in nude mouse assessed as reduction in CD31 expression at 50 mg/kg/day, po administered 5 times a week for 4 weeks by IHC analysis. The data set is classed as functional, U-87MG ATCC. Further details: scale not given: the % may be the effect or the level left.
Data set [9] deals with U-87 MG. In words: Antitumor activity against human U-87 MG cells implanted in nude mouse assessed as reduction in CD31 expression at 75 mg/kg/day, po administered 5 times a week for 4 weeks by IHC analysis. The data set is classed as functional, U-87MG ATCC. Further details: scale not given: the % may be the effect or the level left.
The test system of data set [10] is U-87 MG. The experiment in a line: Antitumor activity against human U-87 MG cells implanted in nude mouse assessed as reduction in Ki67 expression at 75 mg/kg/day, po administered 5 times a week for 4 weeks by IHC analysis. The data set is classed as functional, U-87MG ATCC. Further details: scale not given: the % may be the effect or the level left.
Data set [11] can be described thus: Cmax in rat at 52.5 mg/kg, po measured upto 48 hrs by LC analysis. As to conditions: in vivo. The data set is classed as ADME, organism-based. The method, boiled down:
(§2)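 Rats (n=5) dosed orally once with 52.5 mg/kg, dispersed in sodium carboxymethyl cellulose. Plasma separated at 1200×g, deproteinated with acetonitrile, then analysed by UHPLC on a C18 column with a methanol/formic acid eluent.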

The subject of data set [12] is U-87 MG. In words: Induction of cell cycle arrest in human U-87 MG cells assessed as increase in G2/M phase cell population at 0.3 uM incubated for 48 hrs by PI staining based flow cytometry analysis (reference value: 14.5 %). The data set is classed as functional, U-87MG ATCC.
Data set [13] is described as follows: Terminal half-life in rat at 52.5 mg/kg, po measured upto 48 hrs by LC analysis. The data set is classed as ADME, organism-based. As to conditions: in vivo, read-out: beta t1/2 (converted). The method, boiled down:
as §2

Data set [14] in a line: Tmax in rat at 52.5 mg/kg, po measured upto 48 hrs by LC analysis. The data set is classed as ADME, organism-based. Particulars: in vivo. An outline of the steps:
as §2

The nature of data set [15]: AUC in rat at 52.5 mg/kg, po measured upto 48 hrs by LC analysis. The data set is classed as ADME, organism-based. As to conditions: in vivo. An outline of the steps:
as §2

In the next data set the test system is NIH3T3. In words: Cytotoxicity against mouse NIH/3T3 cells incubated for 48 hrs by MTT assay. The data set is classed as toxicity, cell-based. As to conditions: nih3t3, 48 h.
For data set [16], the system named is U-87 MG. The experiment in a line: Induction of cell cycle arrest in human U-87 MG cells assessed as decrease in G0 phase cell population at 0.3 uM incubated for 48 hrs by PI staining based flow cytometry analysis (reference value: 71.6 %). The data set is classed as functional, U-87MG ATCC. Further details: scale not given: the % may be the effect or the level left.

The subject of data set [17] is U-87 MG. The experiment in a line: Inhibition of colony formation in human U-87MG cells.
Data set [18] deals with U-87 MG. In words: Antitumor activity against human U-87 MG cells implanted in nude mouse assessed as reduction in Ki67 expression at 50 mg/kg/day, po administered 5 times a week for 4 weeks by IHC analysis. The data set is classed as functional, U-87MG ATCC. Further details: scale not given: the % may be the effect or the level left.
Data set [19] deals with HUVEC. The experiment in a line: Anti-angiogenesis activity in HUVEC assessed as reduction in tube formation at 0.5 uM incubated for 24 hrs by matrigel based light microscopic analysis. The data set is classed as functional, Homo sapiens. Further details: scale not given: the % may be the effect or the level left.
For another data set, the species on record is Mus musculus. Particulars: dose 50-75 mg/kg/day, route po, time 4.0 weeks.
Data set [20] concerns U-87 MG. The experiment in a line: Induction of cell cycle arrest in human U-87 MG cells assessed as decrease in G0 phase cell population at 1 uM incubated for 48 hrs by PI staining based flow cytometry analysis (reference value: 71.6 %). Further details: scale not given: the % may be the effect or the level left. The data set is classed as functional, U-87MG ATCC.
For data set [21], the system named is U-87 MG. In words: Induction of cell cycle arrest in human U-87 MG cells assessed as decrease in G0 phase cell population at 3 uM incubated for 48 hrs by PI staining based flow cytometry analysis (reference value: 71.6 %). The data set is classed as functional, U-87MG ATCC. Further details: scale not given: the % may be the effect or the level left.

For the compound `CNC(=O)c1cc(-c2ccccc2)sc1Nc1nc(Nc2ccc(N3CCOCC3)cc2)ncc1C(F)(F)F`, the IC50 with U-87 MG [1] is 23.2 µM.
Still for that read-out and setting: to `CNC(=O)c1cc(C(C)(C)C)sc1Nc1nc(Nc2ccc(N3CCOCC3)cc2)ncc1C(F)(F)F` belongs over 50 µM.
Take `CNC(=O)c1ccsc1Nc1nc(Nc2ccc(N3CCC(N4CCOCC4)CC3)cc2)ncc1C(F)(F)F`: the Activity in the data set on HUVEC [2] amounted to 10.4%; in the data set with U-87 MG [3], 24; with U-87 MG [4] it was 86.8%; in the data set with U-87 MG [5], 79.4%; with U-87 MG [6], 71; in the data set with HUVEC [7], 81%. In addition, the Activity in the data set with U-87 MG [8] is on record as 78.9%; in the data set with U-87 MG [9] it was 37.5%; in the data set on U-87 MG [10], 62%; in the data set with U-87 MG [12] it was 56.8%; with NIH3T3, “Non-Toxic”; with U-87 MG [16] it was 34.4%. Besides, the Activity in the data set on U-87 MG [18] was 38.4%; in the data set on HUVEC [19] it was 59.7%; in the data set with U-87 MG [20] it was 16.6%; in the data set with U-87 MG [21], 9.36%. In data set [11], this compound gave a Cmax of 3900 ng/mL. Besides, in data set [13], the half-life is 14.3 h. Besides, the Tmax in data set [14] was determined as 4.4 h. Also, the AUC at 48 h in data set [15] was determined as 71500 ng·h/mL. The IC50 in the data set with U-87 MG [17] stood at 0.12 µM; in the data set on U-87 MG [1], 2.38 µM. The inhibition result in the data set filed under Mus musculus is “Active”.
The compound `CNC(=O)c1ccsc1Nc1nc(Nc2ccc(N3CCC(N4CCOCC4)CC3)cc2)ncc1C` yielded an IC50 in the data set with U-87 MG [1] of 11.6 µM.
Same read-out and setting: then `CNC(=O)c1ccsc1Nc1nc(Nc2ccc(OCCN3CCOCC3)cc2)ncc1C(F)(F)F`, with 12 µM.
Same read-out and setting: to `CNC(=O)c1ccsc1Nc1nc(Nc2ccc(N3CCC(N4CCCCC4)CC3)cc2)ncc1C(F)(F)F` belongs 2.77 µM; to `CNC(=O)c1ccsc1Nc1nc(Nc2ccc(N3CCC(N4CCOCC4)CC3)cc2)ncc1Cl`, 4.25 µM; to `CNC(=O)c1ccsc1Nc1nc(Nc2ccc(N3CCN(CCO)CC3)cc2)ncc1C(F)(F)F`, 3.71 µM.
On the same count and under the same terms, then `CNC(=O)c1ccsc1Nc1nc(Nc2ccc(N3CCC(N4CCOCC4)CC3)cc2)ncc1Br`, with 30.1 µM; and `CNC(=O)c1ccsc1Nc1nc(Nc2ccc(N3CCOCC3)cc2)ncc1C(F)(F)F`, with over 50 µM.
In turn, `COc1cc(CCc2cc(NC(=O)c3ccc(N4C[C@@H](C)N[C@@H](C)C4)cc3)n[nH]2)cc(OC)c1` [FEXAGRATINIB] had an IC50 in the data set with U-87 MG [1] of 25.4 µM.
Same read-out and setting: to `CNC(=O)c1ccsc1Nc1nc(Nc2ccc(CS(=O)(=O)N3CCOCC3)cc2)ncc1C(F)(F)F` belongs 18.9 µM; to `CNC(=O)c1ccsc1Nc1nc(Nc2cccc(N3CCOCC3)c2)ncc1C(F)(F)F`, 19.2 µM.
On the same count and under the same terms, then `CNC(=O)c1ccsc1Nc1nc(Nc2ccc(CCN3CCS(=O)(=O)CC3)cc2)ncc1C(F)(F)F`, with 12.4 µM.

The values are drawn from ChEMBL document CHEMBL5634095, “Design, synthesis and evaluation of novel pyrimidinylaminothiophene derivatives as FGFR1 inhibitors against human glioblastoma multiforme” (Eur J Med Chem, 2023).
